The source of these data is ChEMBL document CHEMBL1759864, “Synthesis and proteasome inhibition of lithocholic acid derivatives” (Bioorg Med Chem Lett, 2011).

Calls of active or inactive are those of the source. The rule behind the calls is not given here. Where a SMILES comes first, the peptide text is derived from it.

Experiment [1] in a line: Inhibition of chymotrypsin-like activity of 20S proteasome.
Experiment [2] has as its system HeLa. Briefly: Inhibition of proteasome activity in human HeLa cells transfected with UbG76V-GFP assessed as accumulation of ubiquitinG76V-GFP at 7.5 uM after 24 hrs by fluorescence microscopy. The procedure, abridged: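 HeLa cells stably expressing Ub^G76V-GFP, grown in DMEM with 10% heat-inactivated FBS at 37 °C, humidified. Cells seeded at 10,000 per well and exposed to compound at 7.5 µM for 24 h. Proteasome block is read as intracellular Ub^G76V-GFP accumulation (green fluorescence), documented by fluorescence microscopy against untreated cells.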

Experiment [3] can be described thus: Inhibition of caspase-like activity of 20S proteasome.
Experiment [4] can be described thus: Inhibition of trypsin-like activity of 20S proteasome.

What is called IC50 is the concentration needed to halve the response being measured. Low values mean higher potency, high ones lower potency. In turn, `C[C@H](CCC(=O)O)[C@H]1CC[C@H]2[C@@H]3CC[C@@H]4C[C@H](OC(=O)[C@@H]5CCCC[C@H]5C(=O)O)CC[C@]4(C)[C@H]3CC[C@]12C` returned an IC50 in experiment [1] of 8.5 µM.

As to `C[C@H](CCC(=O)O)[C@H]1CC[C@H]2[C@@H]3CC[C@@H]4C[C@H](OC(=O)CCCCCC(=O)O)CC[C@]4(C)[C@H]3CC[C@]12C`, in experiment [1], the inhibition result was “inactive”.

For the compound `CC(CC(=O)O[C@@H]1CC[C@@]2(C)[C@H](CC[C@@H]3[C@@H]2CC[C@]2(C)[C@@H]([C@H](C)CCC(=O)O)CC[C@@H]32)C1)C(=O)O` (some centres not stated), the IC50 in experiment [1] amounted to 11.5 µM. That is a double-digit micromolar value.

Regarding `CCOC(=O)CC[C@@H](C)[C@H]1CC[C@H]2[C@@H]3CC[C@@H]4C[C@H](OC(=O)CCCCCC(=O)O)CC[C@]4(C)[C@H]3CC[C@]12C`, the inhibition entry in experiment [1] was “inactive”.

`C[C@H](CCC(=O)O)[C@H]1CC[C@H]2[C@@H]3CC[C@@H]4C[C@H](OC(=O)CC5(CC(=O)O)CCCC5)CC[C@]4(C)[C@H]3CC[C@]12C`: the IC50 in experiment [1] is 2.2 µM. The inhibition result in experiment [2] is “Active”.

As to `COC(=O)CC[C@@H](C)[C@H]1CC[C@H]2[C@@H]3CC[C@@H]4C[C@H](O)CC[C@]4(C)[C@H]3CC[C@]12C`, the inhibition entry in experiment [1] is “inactive”.

For the compound `COC(=O)CC[C@@H](C)[C@H]1CC[C@H]2[C@@H]3CC[C@@H]4C[C@H](OC(=O)Cc5cccc(CC(=O)O)c5)CC[C@]4(C)[C@H]3CC[C@]12C`, the inhibition result in experiment [1] is “inactive”.

Turning to `C[C@H](CCC(=O)O)[C@H]1CC[C@H]2[C@@H]3CC[C@@H]4C[C@H](OC(=O)c5ccccc5C(=O)O)CC[C@]4(C)[C@H]3CC[C@]12C`, the IC50 in experiment [1] is 8.6 µM.

With `CSCC[C@@H](C=O)NC(=O)[C@H](CC(C)C)NC(=O)[C@H](CC(C)C)NC(C)=O` (Ac-Leu-Leu-Met-aldehyde), in experiment [1], the IC50 turned out to be 5.2 µM. This IC50 lies about 1.7-fold lower than the previous one.

Regarding `C[C@H](CCC(=O)O)[C@H]1CC[C@H]2[C@@H]3CC[C@@H]4C[C@H](O)CC[C@]4(C)[C@H]3CC[C@]12C` [LITHOCHOLIC ACID], in experiment [1], half-maximal inhibition (IC50) was put at 18.1 µM.

Regarding `CC(C(=O)O)C(C)C(=O)O[C@@H]1CC[C@@]2(C)[C@H](CC[C@@H]3[C@@H]2CC[C@]2(C)[C@@H]([C@H](C)CCC(=O)O)CC[C@@H]32)C1` (some centres not stated), half-maximal inhibition in experiment [1] (IC50) required 5.8 µM. Compared with the last compound, the IC50 is about 3.1-fold lower.

Regarding `C[C@H](CCC(=O)O)[C@H]1CC[C@H]2[C@@H]3CC[C@@H]4C[C@H](OC(=O)CCCC(=O)O)CC[C@]4(C)[C@H]3CC[C@]12C`, in experiment [1], inhibition was half-maximal at 10.8 µM (IC50).

`C[C@H](CCC(=O)O)[C@H]1CC[C@H]2[C@@H]3CC[C@@H]4C[C@H](OC(=O)CCC(=O)O)CC[C@]4(C)[C@H]3CC[C@]12C` registered an IC50 in experiment [1] of 10.3 µM. The IC50 values of the last two compounds are within 1.5-fold of each other.

`CCOC(=O)CC[C@@H](C)[C@H]1CC[C@H]2[C@@H]3CC[C@@H]4C[C@H](O)CC[C@]4(C)[C@H]3CC[C@]12C`: in experiment [1], the inhibition entry is “inactive”.

For the compound `C[C@H](CCC(=O)O)[C@H]1CC[C@H]2[C@@H]3CC[C@@H]4C[C@H](OC(=O)Cc5cccc(CC(=O)O)c5)CC[C@]4(C)[C@H]3CC[C@]12C`, the IC50 in experiment [1] was 1.9 µM; in experiment [3], 6.5 µM; in experiment [4], 9.1 µM.

As to `COC(=O)CC[C@@H](C)[C@H]1CC[C@H]2[C@@H]3CC[C@@H]4C[C@H](OC(=O)CCCCCC(=O)O)CC[C@]4(C)[C@H]3CC[C@]12C`, the inhibition entry in experiment [1] is “inactive”.

As to `C[C@H](CCC(=O)O)[C@H]1CC[C@H]2[C@@H]3CC[C@@H]4C[C@H](OC(=O)Cc5ccc(CC(=O)O)cc5)CC[C@]4(C)[C@H]3CC[C@]12C`, 3.8 µM corresponded to half-maximal inhibition in experiment [1] (IC50).

On to `C[C@H](CCC(=O)O)[C@H]1CC[C@H]2[C@@H]3CC[C@@H]4C[C@H](OC(=O)COCC(=O)O)CC[C@]4(C)[C@H]3CC[C@]12C`, for which, in experiment [1], the IC50 is 6.9 µM.

The compound `C[C@H](CCC(=O)O)[C@H]1CC[C@H]2[C@@H]3CC[C@@H]4C[C@H](OC(=O)CCCCC(=O)O)CC[C@]4(C)[C@H]3CC[C@]12C` registered an IC50 in experiment [1] of 3.5 µM. This IC50 is about 2-fold lower than that of the compound before.
